Reference: PubChem BioAssay
Calls of active or inactive are those of the source.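 The calls were made as follows, unless noted: active = GFP response above 150% of the DMSO level; inconclusive = fewer than 70 events counted for a yeast strain; inactive = the rest.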

Columns and labels:
[1] = hit retest on RPL19A-GFP reporter strain – cell-based, S. cerevisiae, flow cytometry, cherry picks, mother/daughter gates, confirmation (AID 2270;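 active = GFP response below 50% of the DMSO control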); conditions: 3 h, at 10 µM, stronger effect = lower value, 100 = same GFP as DMSO wells
[2] = yeast TOR pathway reporter LAP4-GFP change – cell-based, cherry picks, flow cytometry, mother/daughter gates, confirmation (AID 2271;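 active = GFP response above 150% of the DMSO control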;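 also: ratio of sample to DMSO plate mean so 100% equals DMSO level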); conditions: S. cerevisiae LAP4-GFP strain, 3 h, at 10 µM, stronger effect = higher value, 100 means same as DMSO control
Summary of the method: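 System: GFP-fusion yeast strain | Input: Yeast cells seeded at OD600 of 0.2 | Technique: HT flow cytometry, GFP fluorescence channel | Read-out: % GFP response vs DMSO | Dosing: Single test-compound dose, 10 µM final | Controls: Positive rapamycin (400 ng/mL), negative DMSO | Times: 3 h treatment at 30 °C with rotation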

[3] = TOR pathway reporter MEP2-GFP, retest of hits – S. cerevisiae, flow cytometry GFP, cherry picks, confirmation (AID 2272;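 active = GFP response above 150% of the DMSO control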;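 also: ratio of well signal to plate DMSO mean so 100% equals DMSO level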); conditions: S. cerevisiae MEP2-GFP strain, 3 h, at 10 µM, stronger effect = higher value
[4] = yeast AGP1-GFP fluorescence change, single-dose – cell-based, flow cytometry, S. cerevisiae, cherry picks, confirmation (AID 2273);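 also: median GFP channel fluorescence over the whole cell population gate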; conditions: S. cerevisiae AGP1-GFP strain, 3 h, at 10 µM
[5] = TOR pathway CIT2 reporter hit retest – S. cerevisiae, GFP fusion, cherry picks, mother/daughter gates, confirmation (AID 2274); conditions: S. cerevisiae CIT2-GFP strain, flow cytometry, 3 h, at 10 µM, stronger effect = higher value
[6] = measured here: daughter cell gate
[7] = measured here: mother cell gate
[8] = measured here: daughter cell gate response
[9] = measured here: mother cell gate response

Structure (SMILES) | GFP response vs DMSO [1] | GFP response vs DMSO [1, 6] [%] | GFP response vs DMSO [1, 7] [%] | GFP response relative to DMSO [2] | GFP response relative to DMSO [2, 8] [%] | GFP response relative to DMSO [2, 9] [%] | GFP response vs DMSO [3] | GFP response, % of DMSO [4] | GFP response, % of DMSO [5] | GFP response, % of DMSO [5, 6] [%] | GFP response, % of DMSO [5, 7] [%]
Cc1ccc(NC(=O)c2nc(S(=O)(=O)Cc3ccccc3)ncc2Cl)cc1 | 92% (inactive) | 92.5 | 89.8 | 141% (inactive) | 134 | 140 | 95.7% (inactive) | 100% (inactive) | 90% (inactive) | 89.9 | 85.8
NS(=O)(=O)c1ccc(S(=O)(=O)c2ccccc2)nc1 | 98.2% (inactive) | 99.1 | 96.9 | 97.9% (inactive) | 97.6 | 97.2 | 102% (inactive) | 95.6% (inactive) | 103% (inactive) | 105 | 102
CCN(CC)S(=O)(=O)c1cccc(C(=O)NCC(c2ccccc2)N(C)C)c1 (stereo unspecified) | 99.7% (inactive) | 102 | 98.5 | 110% (inactive) | 111 | 106 | 106% (inactive) | 104% (inactive) | 104% (inactive) | 106 | 98
CCN(Cc1ccccc1)S(=O)(=O)c1ccc(C(=O)Nc2nnc(C3CC3)o2)cc1 | 98% (inactive) | 97 | 98.6 | 106% (inactive) | 105 | 104 | 99.5% (inactive) | 96.9% (inactive) | 99.3% (inactive) | 100 | 96.8
COc1ccc(S(=O)(=O)N2Cc3ccccc3CC2C(=O)O)cc1OC (stereo unspecified) | 97% (inactive) | 97 | 97.1 | 98.8% (inactive) | 96.5 | 98.5 | 104% (inactive) | 102% (inactive) | 99.3% (inactive) | 100 | 99.1
NNC(=O)c1ccc(COc2ccc3ccccc3c2)cc1 | 98% (inactive) | 96.1 | 95.7 | 101% (inactive) | 101 | 102 | 99% (inactive) | 94.9% (inactive) | 93% (inactive) | 93.8 | 91.9
CS(=O)(=O)N1N=C(c2ccco2)CC1c1ccccc1 (stereo unspecified) | 100% (inactive) | 101 | 99.9 | 102% (inactive) | 102 | 100 | 99% (inactive) | 105% (inactive) | 106% (inactive) | 105 | 103
COc1cc(NC(=O)c2ccc(F)cc2)ccc1NC(=O)c1cc2ccccc2o1 | 98% (inactive) | 99.1 | 94.3 | 96.1% (inactive) | 96.6 | 96.2 | 101% (inactive) | 102% (inactive) | 94.7% (inactive) | 96.8 | 94.7
COC(=O)c1ccc(NC(=O)c2nc(S(=O)(=O)Cc3cccc(C)c3)ncc2Cl)cc1 | 98.4% (inactive) | 96.1 | 98.7 | 103% (inactive) | 102 | 106 | 100% (inactive) | 95.7% (inactive) | 88.7% (inactive) | 88.3 | 86.9
O=C(Nc1c2c(nn1-c1ccccc1)CS(=O)C2)c1ccco1 (stereo unspecified) | 96.5% (inactive) | 97.3 | 95 | 92.9% (inactive) | 96 | 95.4 | 99.3% (inactive) | 100% (inactive) | 97.2% (inactive) | 99.3 | 96
COc1cc(NC(=O)c2cc3ccccc3o2)ccc1NC(=O)c1ccco1 | 99% (inactive) | 97.9 | 98.9 | 96.7% (inactive) | 97.6 | 96.1 | 102% (inactive) | 94.1% (inactive) | 104% (inactive) | 105 | 103
Oc1cccc(/C=N/c2c(-c3ccco3)nc3ccccn23)c1 | 96.6% (inactive) | 96.2 | 96.9 | 96.5% (inactive) | 97.9 | 94.6 | 97.5% (inactive) | 97.1% (inactive) | 96.4% (inactive) | 98.3 | 94.5
CC(=O)Oc1ccc(N2C(=O)C3C4C=CC(O4)C3C2=O)cc1 (stereo unspecified) | 98.2% (inactive) | 99.1 | 98.9 | 102% (inactive) | 101 | 101 | 107% (inactive) | 96.8% (inactive) | 99.7% (inactive) | 99.1 | 99.7
CCc1c2ccccc2nn1-c1ccccc1C(=O)C(C)=O | 95.8% (inactive) | 97.3 | 94 | 102% (inactive) | 101 | 102 | 103% (inactive) | 100% (inactive) | 98.6% (inactive) | 99.3 | 98.2
COc1ccc([N+](=O)[O-])c(S(=O)(=O)c2ccc(Cl)cc2)n1 | 84.5% (inactive) | 54.7 | 74.7 | 333% (active) | 173 | 309 | 136% (inactive) | 131% (inactive) | 93.4% (inactive) | 100 | 78.8
C=CCn1c(=O)c(C(=O)Nc2ccccc2C(=O)OCC)c(O)c2ccccc21 | 100% (inactive) | 101 | 101 | 87.2% (inactive) | 86.4 | 89.7 | 99.5% (inactive) | 101% (inactive) | 96.4% (inactive) | 96.4 | 95.6
